The target in one test is GABA ρ1 P2′S receptors (Homo sapiens, UniProt P24046, P315S). Description: Whole-cell patch-clamp on CHO cells expressing mutant ρ1 P2′S receptors. In kind it is cell-based. To be noted: 100 μM Azo-NZ1, 10 μM GABA, visible light. (In patch-clamp work, channel activity is measured electrically.)
A further test addresses T1, 5‐HT3A receptors (Homo sapiens, UniProt P46098).
T1 sequence (P46098 24-478): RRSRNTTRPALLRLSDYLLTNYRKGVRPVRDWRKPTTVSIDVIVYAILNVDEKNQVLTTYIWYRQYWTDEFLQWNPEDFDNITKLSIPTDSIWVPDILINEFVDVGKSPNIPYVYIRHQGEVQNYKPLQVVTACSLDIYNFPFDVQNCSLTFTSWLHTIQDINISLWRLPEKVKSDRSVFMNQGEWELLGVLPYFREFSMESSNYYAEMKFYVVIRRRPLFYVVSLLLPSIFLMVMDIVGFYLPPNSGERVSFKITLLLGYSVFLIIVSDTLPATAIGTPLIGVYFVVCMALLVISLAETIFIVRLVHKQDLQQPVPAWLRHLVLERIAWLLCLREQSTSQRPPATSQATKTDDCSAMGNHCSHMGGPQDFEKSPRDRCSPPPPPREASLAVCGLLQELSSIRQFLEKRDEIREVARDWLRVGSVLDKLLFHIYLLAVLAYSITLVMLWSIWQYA
The experiment in a line: Whole-cell patch-clamp on CHO cells expressing homomeric 5HT3A receptors. In kind it is cell-based. To be noted: trans or cis‐configuration. The procedure, abridged: (§1)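 CHO-K1 cells were transfected (Lipofectamine) with receptor subunit cDNA plus GFP; fluorescent cells were recorded whole-cell 24–72 hr later at 20–25°C. External HEPES-buffered saline at pH 7.4; KCl-based pipette solution at pH 7.3. Agonist and test compound were co-applied by a fast three-tube system at Vh −30/+30 mV or on a −60 to +60 mV ramp. UV came from a 365 nm LED (0.6 mW·mm−2). Cells with input resistance <150 MOhm or >30% run-down were excluded.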

A further test deals with α1/β2/γ2 GABAA receptors (Homo sapiens, UniProt P14867+P18507+P47870). The experiment in a line: Whole-cell patch-clamp on CHO cells expressing heteromeric GABAA receptors. The test is classed as cell-based. Particulars: for decrease of currents induced by GABA (ramp protocol): 50 μM Azo-NZ1, 5 μM GABA, n = 5; for decrease of currents induced by GABA (ramp protocol) / decrease of amplitude of GABA-induced currents: visible light; for decrease of amplitude of GABA-induced currents: 70 μM Azo-NZ1, 5 μM GABA.

Another test deals with ρ2 mutant S2′G receptors (Homo sapiens, UniProt P28476, S295G). The experiment in a line: Whole-cell patch-clamp on CHO cells expressing mutant ρ2 S2′G receptors. In kind it is cell-based. The procedure, abridged: as §1
Another test concerns the target ρ1 GABAC receptors (Homo sapiens, UniProt P24046). The experiment in a line: Whole-cell patch-clamp on CHO cells expressing homomeric ρ1 GABAC receptors. The test is classed as cell-based. To be noted: visible and UV light.
In another test the target is T2, α1 glycine receptors (Homo sapiens, UniProt P23415).
T2 sequence (P23415 29-457): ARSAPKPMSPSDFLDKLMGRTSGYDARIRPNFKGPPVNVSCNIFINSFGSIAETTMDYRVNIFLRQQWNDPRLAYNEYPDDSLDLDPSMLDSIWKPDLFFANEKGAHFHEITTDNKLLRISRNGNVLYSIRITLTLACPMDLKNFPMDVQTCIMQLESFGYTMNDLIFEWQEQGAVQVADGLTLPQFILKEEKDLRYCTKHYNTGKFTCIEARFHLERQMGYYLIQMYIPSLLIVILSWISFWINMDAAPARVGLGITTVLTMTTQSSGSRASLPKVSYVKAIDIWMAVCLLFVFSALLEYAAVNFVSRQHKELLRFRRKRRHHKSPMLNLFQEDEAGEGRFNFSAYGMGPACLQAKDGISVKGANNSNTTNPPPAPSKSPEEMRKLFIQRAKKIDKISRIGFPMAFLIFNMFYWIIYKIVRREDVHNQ
Description: Whole-cell patch-clamp on CHO cells expressing α1 glycine receptors. To be noted: 50 μM, glycine 30 μM, Vh −30 mV. The test is classed as cell-based. A digest of the protocol:
as §1

The next test addresses T3, α2 glycine receptors (Homo sapiens, UniProt P23416).
T3 sequence (P23416 28-452): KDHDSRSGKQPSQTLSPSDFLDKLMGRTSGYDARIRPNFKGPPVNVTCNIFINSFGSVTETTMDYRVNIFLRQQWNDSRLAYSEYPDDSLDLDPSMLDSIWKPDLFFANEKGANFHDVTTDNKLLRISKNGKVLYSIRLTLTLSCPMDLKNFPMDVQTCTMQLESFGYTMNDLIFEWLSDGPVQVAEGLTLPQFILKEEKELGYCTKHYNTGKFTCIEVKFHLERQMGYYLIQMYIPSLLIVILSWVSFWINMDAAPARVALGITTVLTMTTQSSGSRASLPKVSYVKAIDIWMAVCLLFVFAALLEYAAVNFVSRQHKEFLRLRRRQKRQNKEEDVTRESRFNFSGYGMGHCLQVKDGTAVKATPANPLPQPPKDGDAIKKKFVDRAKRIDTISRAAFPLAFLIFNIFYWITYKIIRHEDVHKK
Description: Whole-cell patch-clamp on CHO cells expressing α2 glycine receptors. Particulars: 50 μM, glycine 30 μM, Vh −30 mV, n = 10. The test is classed as cell-based. The procedure, abridged:
as §1

The target of a further test is ρ2 GABAC receptors (Homo sapiens, UniProt P28476). The experiment in a line: Whole-cell patch-clamp on CHO cells expressing homomeric ρ2 GABAC receptors. The test is classed as cell-based. A digest of the protocol:
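ρ2 receptors were expressed in CHO-K1 cells by cDNA transfection with GFP; whole-cell recordings were made 24–72 hr later at 20–25°C using fast solution exchange. […] Test compound inhibition of GABA-evoked currents was measured at Vh −30 and +30 mV and normalised to the current just before compound application; mean ± SEM.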

The subject of test [1] is GABAergic eIPSCs in dentate gyrus granule cells. Description: Evoked GABAergic postsynaptic currents. The test is classed as cell-based, mice. Particulars: for suppression of eIPSCs amplitude to: n = 5. The procedure, abridged: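 Hippocampal slices (coronal) from 3–4-week-old ICR outbred mice of both sexes, recovered ≥1 hr at room temperature and superfused with oxygenated aCSF at 32–34°C. Whole-cell recordings from dentate granule cells at Vh 0 mV. eIPSCs were evoked every 10 s from a theta-glass electrode placed 100–200 μm away. Protocol: 20–30 control events, then test compound in aCSF for 5–10 min, perfusate illuminated at 365 nm then 455 nm for 3–5 min each.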

Chain of α1/β2/γ2 GABAA receptors (P14867 28-456): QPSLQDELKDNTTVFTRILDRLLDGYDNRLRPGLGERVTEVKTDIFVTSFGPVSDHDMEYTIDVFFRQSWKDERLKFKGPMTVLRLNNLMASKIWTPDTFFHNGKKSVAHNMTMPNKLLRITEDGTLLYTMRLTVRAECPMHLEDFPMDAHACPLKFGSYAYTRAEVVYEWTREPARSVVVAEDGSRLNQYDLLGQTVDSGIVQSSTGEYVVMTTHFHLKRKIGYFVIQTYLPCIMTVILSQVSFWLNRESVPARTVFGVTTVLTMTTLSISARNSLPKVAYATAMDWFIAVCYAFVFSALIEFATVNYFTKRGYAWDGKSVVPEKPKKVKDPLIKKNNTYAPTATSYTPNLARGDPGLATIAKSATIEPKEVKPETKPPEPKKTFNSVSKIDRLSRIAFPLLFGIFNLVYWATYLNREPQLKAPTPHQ
Chain of α1/β2/γ2 GABAA receptors (P47870 25-512 limits assumed): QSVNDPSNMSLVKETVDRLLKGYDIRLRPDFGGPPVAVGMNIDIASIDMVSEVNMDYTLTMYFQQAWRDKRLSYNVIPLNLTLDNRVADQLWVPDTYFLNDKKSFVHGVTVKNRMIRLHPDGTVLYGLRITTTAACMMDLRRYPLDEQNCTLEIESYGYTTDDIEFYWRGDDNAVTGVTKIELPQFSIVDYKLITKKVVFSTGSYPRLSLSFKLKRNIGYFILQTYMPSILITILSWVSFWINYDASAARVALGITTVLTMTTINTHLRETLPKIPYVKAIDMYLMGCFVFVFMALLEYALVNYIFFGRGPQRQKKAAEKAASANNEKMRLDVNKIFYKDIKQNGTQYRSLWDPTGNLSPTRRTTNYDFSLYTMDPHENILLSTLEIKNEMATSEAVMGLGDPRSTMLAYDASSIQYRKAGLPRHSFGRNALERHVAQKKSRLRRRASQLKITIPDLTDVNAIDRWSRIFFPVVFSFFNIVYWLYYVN
Chain of α1/β2/γ2 GABAA receptors (P18507 40-467 isoform P18507-1 limits assumed): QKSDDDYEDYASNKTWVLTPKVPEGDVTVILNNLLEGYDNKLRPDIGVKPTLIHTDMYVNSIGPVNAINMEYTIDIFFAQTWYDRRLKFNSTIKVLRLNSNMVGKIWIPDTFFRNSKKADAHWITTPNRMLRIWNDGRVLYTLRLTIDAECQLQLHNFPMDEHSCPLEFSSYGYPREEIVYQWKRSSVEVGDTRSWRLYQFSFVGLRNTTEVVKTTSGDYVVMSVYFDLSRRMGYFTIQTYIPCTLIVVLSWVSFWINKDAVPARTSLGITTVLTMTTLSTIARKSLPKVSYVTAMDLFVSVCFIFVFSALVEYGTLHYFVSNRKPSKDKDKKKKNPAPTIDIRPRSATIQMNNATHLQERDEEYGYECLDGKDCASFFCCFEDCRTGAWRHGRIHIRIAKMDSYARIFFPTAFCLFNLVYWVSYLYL
Chain of ρ2 mutant S2′G receptors (P28476 21-465 S295G): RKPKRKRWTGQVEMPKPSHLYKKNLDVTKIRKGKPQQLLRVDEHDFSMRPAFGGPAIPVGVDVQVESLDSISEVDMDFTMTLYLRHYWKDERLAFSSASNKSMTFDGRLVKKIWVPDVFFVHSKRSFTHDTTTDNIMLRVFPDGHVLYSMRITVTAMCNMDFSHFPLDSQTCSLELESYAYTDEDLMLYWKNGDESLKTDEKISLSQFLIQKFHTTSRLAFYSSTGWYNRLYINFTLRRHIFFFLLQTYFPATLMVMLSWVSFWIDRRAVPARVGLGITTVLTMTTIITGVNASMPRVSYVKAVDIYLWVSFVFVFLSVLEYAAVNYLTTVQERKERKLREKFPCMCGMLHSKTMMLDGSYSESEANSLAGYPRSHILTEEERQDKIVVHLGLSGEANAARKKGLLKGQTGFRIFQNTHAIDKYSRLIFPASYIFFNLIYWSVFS
Chain of ρ1 GABAC receptors (P24046 22-479): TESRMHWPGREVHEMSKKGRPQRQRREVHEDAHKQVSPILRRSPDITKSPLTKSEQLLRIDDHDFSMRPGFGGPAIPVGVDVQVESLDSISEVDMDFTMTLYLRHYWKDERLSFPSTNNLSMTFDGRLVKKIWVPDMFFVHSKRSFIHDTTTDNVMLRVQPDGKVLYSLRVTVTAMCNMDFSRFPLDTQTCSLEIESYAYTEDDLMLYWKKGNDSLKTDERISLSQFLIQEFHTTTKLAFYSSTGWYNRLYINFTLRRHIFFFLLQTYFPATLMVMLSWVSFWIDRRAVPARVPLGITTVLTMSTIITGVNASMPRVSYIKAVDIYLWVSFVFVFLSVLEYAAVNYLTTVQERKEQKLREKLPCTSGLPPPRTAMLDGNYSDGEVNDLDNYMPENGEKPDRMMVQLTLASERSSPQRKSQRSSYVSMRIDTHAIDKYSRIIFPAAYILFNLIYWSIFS
Chain of ρ2 GABAC receptors (P28476 21-465): as the sequence (P28476 21-465 S295G) above, with G275S counted along it
Chain of GABA ρ1 P2′S receptors (P24046 22-479 P315S): as the sequence (P24046 22-479) above, with P294S counted along it

A word on the IC50: it is the concentration that gives 50% inhibition. For the compound `O=C1CN=C(c2ccccc2)c2cc(/N=N/c3ccc(S(=O)(=O)O)cc3)ccc2N1` [Azo‐NZ1, (E)‐4‐((2‐oxo‐5‐phenyl‐2,3‐dihydro‐1H‐benzo[e][1,4]diazepin‐7‐yl)diazenyl)benzenesulfonic acid], the “effect on GABA-induced currents” value is reported as “inhibited currents” at GABA ρ1 P2′S receptors and “did not produce effect” on α1/β2/γ2 GABAA receptors (Azo-NZ1 0.5–1 μM, 5 μM GABA). Moreover, on 5‐HT3A receptors, the “interaction with 5‐HT3A receptors” value is on record as “did not interact in a specific manner”. Also, the 50% inhibitory concentration (IC50) at α1/β2/γ2 GABAA receptors was 67 ± 5 µM; on ρ2 GABAC receptors, 128 ± 25 µM. The “decrease of currents induced by GABA (ramp protocol)” value was determined as 76 ± 5% at α1/β2/γ2 GABAA receptors (+60 mV) and 40 ± 4% at α1/β2/γ2 GABAA receptors (−60 mV). The “effect at saturating GABA compared with 5 μM GABA” value at α1/β2/γ2 GABAA receptors (50 μM Azo-NZ1 co-applied with 300 μM GABA, Vhold −30 mV) is reported as “even stronger inhibitory effect”. Besides, the “decrease of amplitude of GABA-induced currents” value on α1/β2/γ2 GABAA receptors (+30 mV) was 78%; on α1/β2/γ2 GABAA receptors (−30 mV), 51%. The UV effect result at ρ2 mutant S2′G receptors (UV illumination in presence of Azo-NZ1) was “virtually absent”. At ρ2 mutant S2′G receptors (upon application of Azo-NZ1, n = 5), the “decrease of current amplitude” value turned out to be 14 ± 2%. In addition, the “effect on receptor activity” value on ρ1 GABAC receptors is “did not alter the activity”. For the same compound, the “current amplitude reduced to” value on α1 glycine receptors (UV illumination) came to 73 ± 2%; on α1 glycine receptors (visible light (trans), n = 4) it was 86 ± 3%. Also, the “current amplitude under UV illumination” value on α2 glycine receptors (UV illumination) was 95 ± 7%. The “current amplitude decreased to” value on α2 glycine receptors (visible light) is listed as 23 ± 3%. The “suppression of eIPSCs amplitude to” value in [1] (100 μM Azo-NZ1, blue light, Vh 0 mV) was 58.6 ± 3.3%; in test [1] (200 μM Azo-NZ1, blue light, Vh 0 mV), 25.2 ± 6.0%. For the same compound, the “amplitude of eIPSCs” value in test [1] (single neuron, 100 μM Azo-NZ1, Vh 0 mV, control aCSF 156.9 ± 4.5 pA) came out at 100.6 ± 3.2 pA.
For `CN1CCc2cc3c(cc2[C@H]1[C@@H]1OC(=O)c2c1ccc1c2OCO1)OCO3` [Bicuculline, bicuculline, reference compound], the “effect on eIPSCs” value in test [1] (bicuculline 10 μM, Vh 0 mV) was “complete inhibition”.
`CN1C(=O)CN=C(c2ccccc2)c2cc(Cl)ccc21` [Diazepam, diazepam, reference compound]: the “effect on GABA-induced current amplitude” value on α1/β2/γ2 GABAA receptors (diazepam 10 μM co-applied with non-saturating GABA (5 μM), Vh −30 mV) is “increase in the current amplitude”.

Values taken from paper PMC6609548 (British Journal of Pharmacology, 2019).
